Experimental findings from ChEMBL document CHEMBL2331178, “Novel pyridinone derivatives as non-nucleoside reverse transcriptase inhibitors (NNRTIs) with high potency against NNRTI-resistant HIV-1 strains” (J Med Chem, 2013) are described below.

Each structure is given as a SMILES string. pEC50, pIC50: −log10 of the molar value.

In general, pEC50 refers to the negative decadic logarithm of the EC50, by convention in mol/L. As a reminder, the CC50 is the concentration at which the toxic effect on the cells reaches its halfway point. Low readings indicate greater toxicity to the cells, high ones lower toxicity to the cells. For orientation: pIC50 means the IC50 on a negative log10 scale, so that one unit is a factor of ten. Read a high pIC50 as a low IC50.

For series [1], the system named is Human immunodeficiency virus 1. The experiment in a line: Antiviral activity against NNRTI-resistant Human immunodeficiency virus 1 A17 double mutant infected in human MT4 cells assessed decrease in p24 level after 7 days by ELISA. The format is functional, organism-based. The following applies: Human immunodeficiency virus 1, A17, MT4, 168 h. Summed up:
(§1)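 MT4 cells (4×10^4/well) were infected with 200 TCID50 HIV-1 and held 2 h at 37 °C, then serially diluted compound was added. […] The K103N and Y181C viruses came from transfecting RT-mutant plasmids into 293T/17 cells.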
Background: ELISA stands for enzyme-linked immunosorbent assay.

Series [2] can be described thus: Selectivity index, ratio of CC50 for human TZM-bl cells to EC50 for Human immunodeficiency virus 1 A17 infected in human TZM-bl cells. To be noted: read-out: Ratio CC50/EC50. The series is classed as toxicity, cell-based.
Series [3] can be described thus: Selectivity index, ratio of CC50 for human MT4 cells to EC50 for Human immunodeficiency virus 1 A17 infected in human MT4 cells. The format is toxicity, cell-based. The following applies: read-out: Ratio CC50/EC50.
For series [4], the system named is Human immunodeficiency virus 1. The experiment in a line: Antiviral activity against NNRTI-resistant Human immunodeficiency virus 1 harboring reverse transcriptase K103N mutation infected in human TZM-bl cells assessed decrease in p24 level after 7 days by ELISA. The following applies: Human immunodeficiency virus 1, TZM-bl, 168 h. The format is functional, organism-based.

Series [5] can be described thus: Cytotoxicity against human TZM-bl cells. The series is classed as cell-based.
The test system of series [6] is Human immunodeficiency virus 1. The series can be described thus: Antiviral activity against NNRTI-resistant Human immunodeficiency virus 1 harboring reverse transcriptase K103N mutation infected in human MT4 cells assessed decrease in p24 level after 7 days by ELISA. The format is functional, organism-based. To be noted: Human immunodeficiency virus 1, MT4, 168 h. Summed up: as §1

For series [7], the system named is Human immunodeficiency virus 1. The series can be described thus: Antiviral activity against NNRTI-resistant Human immunodeficiency virus 1 harboring reverse transcriptase Y181C mutation infected in human MT4 cells assessed decrease in p24 level after 7 days by ELISA. The following applies: Human immunodeficiency virus 1, MT4, 168 h. The format is functional, organism-based. Summed up:
as §1

Series [8] can be described thus: Selectivity index, ratio of CC50 for human MT4 cells to EC50 for Human immunodeficiency virus 1 SF33 infected in human MT4 cells. The format is toxicity, cell-based. The following applies: read-out: Ratio CC50/EC50.
Series [9] deals with Human immunodeficiency virus 1. The series can be described thus: Antiviral activity against NNRTI-resistant Human immunodeficiency virus 1 A17 double mutant infected in human TZM-bl cells assessed decrease in p24 level after 7 days by ELISA. The format is functional, organism-based. The following applies: Human immunodeficiency virus 1, A17, TZM-bl, 168 h.
The target of series [10] is Human immunodeficiency virus type 1 reverse transcriptase (Human immunodeficiency virus 1) (UniProt Q72547). The series can be described thus: Ratio of nevirapine IC50 to compound IC50 for HIV1 reverse transcriptase.
Series [11] in a line: Selectivity index, ratio of CC50 for human TZM-bl cells to EC50 for Human immunodeficiency virus 1 SF33 infected in human TZM-bl cells. The format is toxicity, cell-based. To be noted: read-out: Ratio CC50/EC50.
Series [12] concerns the target Human immunodeficiency virus type 1 reverse transcriptase (Human immunodeficiency virus 1, UniProt Q72547). The experiment in a line: Inhibition of HIV1 reverse transcriptase after 1 hr by colorimetric assay. Summed up: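 Purified recombinant wild-type RT with poly(rA)/oligo(dT)16 template-primer and serial inhibitor concentrations. Incubated 1 h at 37 °C. Incorporated biotin detected with streptavidin-alkaline phosphatase and PNPP (30 min, 37 °C), read colorimetrically.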

Series [13] is described as follows: Cytotoxicity against human MT4 cells after 3 days by XTT assay. The format is cell-based. The procedure, abridged:
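Graded compound concentrations added to MT4 cells (5×10^4/well) for 3 days at 37 °C. CCK-8 reagent then added for 4 h at 37 °C to develop the XTT formazan product, and absorbance read at 450 nm. CC50 derived from percent cytotoxicity.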

For series [14], the system named is Human immunodeficiency virus 1. The experiment in a line: Antiviral activity against Human immunodeficiency virus 1 SF33 infected in human MT4 cells assessed decrease in p24 level after 7 days by ELISA. The format is functional, organism-based. The following applies: Human immunodeficiency virus 1, SF33, MT4, 168 h. The procedure, abridged: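 MT4 cells (4×10^4/well) infected with 200 TCID50 of HIV-1 for 2 h at 37 °C, then serial dilutions of compound added. After 7 days at 37 °C, p24 measured in a commercial ELISA.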

Series [15] concerns the target Human immunodeficiency virus type 1 reverse transcriptase (Human immunodeficiency virus 1) (UniProt Q72547). The series can be described thus: Ratio of TNK651 IC50 to compound IC50 for HIV1 reverse transcriptase.
Series [16] deals with Human immunodeficiency virus 1. The series can be described thus: Antiviral activity against Human immunodeficiency virus 1 SF33 infected in human TZM-bl cells assessed decrease in p24 level after 7 days by ELISA. The series is classed as functional, organism-based. To be noted: Human immunodeficiency virus 1, SF33, TZM-bl, 168 h.
Series [17] deals with Human immunodeficiency virus 1. The experiment in a line: Antiviral activity against NNRTI-resistant Human immunodeficiency virus 1 harboring reverse transcriptase Y181C mutation infected in human TZM-bl cells assessed decrease in p24 level after 7 days by ELISA. The format is functional, organism-based. To be noted: Human immunodeficiency virus 1, TZM-bl, 168 h.

`CC(C)c1c(O[C@H]2CCCC[C@@H]2C)cc(CCc2ccccc2)[nH]c1=O` (racemic): the pEC50 in series [1] is 7.05; in series [4] it was 7.12; in series [6], 7.74; in series [7], 6.72; in series [9], 6.86; in series [14], 8.40. The values for the pEC50 in series [16] and in series [17] were 8.05 and 7.20, respectively. Also, the selectivity ratio in [2] was 2160; in series [3] it was more than 3330; in series [8], more than 75000; in series [11], more than 33300. The same compound gave a CC50 in [5] of more than 300000 nM. The Ratio IC50 came to 1480 in series [10] and 29 in [15]. This compound also had a pIC50 in series [12] of 8.52. For the same compound, the CC50 at 72 h in [13] is more than 300000 nM.
